According to ChEMBL document CHEMBL4732237, “Discovery of 4-alkoxy-2-aryl-6,7-dimethoxyquinolines as a new class of topoisomerase I inhibitors endowed with potent in vitro anticancer activity” (2021):

Experiments:
Format in all cases: functional
Details in all cases: read-out: GI
HL-60(TB) = assay: Growth inhibition of human HL-60(TB) cells at 10 uM incubated for 48 hrs by sulforhodamine B assay relative to control
In short: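 NCI-60 one-dose screen: same culture, 48 h drug exposure and SRB read-out. Reported as percent growth relative to no-drug control and to time-zero cell number; 0–100 means growth inhibition, below 0 means lethality.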

K562 = assay: Growth inhibition of human K562 cells at 10 uM incubated for 48 hrs by sulforhodamine B assay relative to control
In short: (§1)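 NCI-60 single-dose screen. Cells were grown in RPMI 1640 with 5% FBS and 2 mM L-glutamine and plated 24 h before drug addition. Compound was added at one concentration in DMSO-derived medium and incubated for 48 h at 37 °C in 5% CO2. Read-out was SRB protein stain at 515 nm. Result is percent growth versus the no-drug control and the time-zero cell count; values below 0 indicate lethality.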

MOLT-4 = assay: Growth inhibition of human MOLT-4 cells at 10 uM incubated for 48 hrs by sulforhodamine B assay relative to control
In short: (§2)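 NCI one-dose screen. Cells grown in RPMI 1640 with 5% FBS and 2 mM L-glutamine, plated and incubated 24 h at 37 °C, 5% CO2. DMSO-dissolved drug added, then 48 h further incubation. Adherent cells fixed with cold TCA, suspension cells fixed after settling. Stained with 0.4% SRB, absorbance read at 515 nm. Reported as percent growth relative to no-drug control and time-zero cell number.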

SR = assay: Growth inhibition of human SR cells at 10 uM incubated for 48 hrs by sulforhodamine B assay relative to control; in short: as §2
EKVX = assay: Growth inhibition of human EKVX cells at 10 uM incubated for 48 hrs by sulforhodamine B assay relative to control; in short: as §1
HOP-62 = assay: Growth inhibition of human HOP-62 cells at 10 uM incubated for 48 hrs by sulforhodamine B assay relative to control; in short: as §1
NCI-H23 = assay: Growth inhibition of human NCI-H23 cells at 10 uM incubated for 48 hrs by sulforhodamine B assay relative to control; in short: as §2
NCI-H322M = assay: Growth inhibition of human NCI-H322M cells at 10 uM incubated for 48 hrs by sulforhodamine B assay relative to control; in short: as §2
NCI-H460 = assay: Growth inhibition of human NCI-H460 cells at 10 uM incubated for 48 hrs by sulforhodamine B assay relative to control; in short: as §2
NCI-H522 = assay: Growth inhibition of human NCI-H522 cells at 10 uM incubated for 48 hrs by sulforhodamine B assay relative to control; in short: as §2
COLO 205 = assay: Growth inhibition of human COLO 205 cells at 10 uM incubated for 48 hrs by sulforhodamine B assay relative to control; in short: as §1
KM12 = assay: Growth inhibition of human KM12 cells at 10 uM incubated for 48 hrs by sulforhodamine B assay relative to control; in short: as §1
SW-620 = assay: Growth inhibition of human SW-620 cells at 10 uM incubated for 48 hrs by sulforhodamine B assay relative to control
In short: (§3)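 NCI one-dose screen across a 59-line panel. Cells were grown in RPMI 1640 with 5% FBS and 2 mM L-glutamine, plated and pre-incubated 24 h, then exposed to drug for 48 h at 37 °C, 5% CO2. Adherent cells were fixed with cold TCA (10% final), stained with 0.4% SRB in 1% acetic acid and read at 515 nm. Result is percent growth relative to no-drug control and time-zero cell count.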

SF-268 = assay: Growth inhibition of human SF-268 cells at 10 uM incubated for 48 hrs by sulforhodamine B assay relative to control; in short: as §2
SF-539 = assay: Growth inhibition of human SF-539 cells at 10 uM incubated for 48 hrs by sulforhodamine B assay relative to control; in short: as §2
SNB-19 = assay: Growth inhibition of human SNB-19 cells at 10 uM incubated for 48 hrs by sulforhodamine B assay relative to control; in short: as §2
SNB-75 = assay: Growth inhibition of human SNB-75 cells at 10 uM incubated for 48 hrs by sulforhodamine B assay relative to control; in short: as §2
U-251 = assay: Growth inhibition of human U-251 cells at 10 uM incubated for 48 hrs by sulforhodamine B assay relative to control; in short: as §3
M14 = assay: Growth inhibition of human M14 cells at 10 uM incubated for 48 hrs by sulforhodamine B assay relative to control; in short: as §1
MDA-MB-435 = assay: Growth inhibition of human MDA-MB-435 cells at 10 uM incubated for 48 hrs by sulforhodamine B assay relative to control; in short: as §1
SK-MEL-2 = assay: Growth inhibition of human SK-MEL-2 cells at 10 uM incubated for 48 hrs by sulforhodamine B assay relative to control; in short: as §2
UACC-257 = assay: Growth inhibition of human UACC-257 cells at 10 uM incubated for 48 hrs by sulforhodamine B assay relative to control; in short: as §3
UACC-62 = assay: Growth inhibition of human UACC-62 cells at 10 uM incubated for 48 hrs by sulforhodamine B assay relative to control; in short: as §3
IGROV-1 = assay: Growth inhibition of human IGROV-1 cells at 10 uM incubated for 48 hrs by sulforhodamine B assay relative to control; in short: as §1
OVCAR-3 = assay: Growth inhibition of human OVCAR-3 cells at 10 uM incubated for 48 hrs by sulforhodamine B assay relative to control; in short: as §2
OVCAR-4 = assay: Growth inhibition of human OVCAR-4 cells at 10 uM incubated for 48 hrs by sulforhodamine B assay relative to control; in short: as §2
OVCAR-5 = assay: Growth inhibition of human OVCAR-5 cells at 10 uM incubated for 48 hrs by sulforhodamine B assay relative to control; in short: as §2
OVCAR-8 = assay: Growth inhibition of human OVCAR-8 cells at 10 uM incubated for 48 hrs by sulforhodamine B assay relative to control; in short: as §2
NCI/ADR-RES = assay: Growth inhibition of human NCI/ADR-RES cells at 10 uM incubated for 48 hrs by sulforhodamine B assay relative to control; in short: as §2
SK-OV-3 = assay: Growth inhibition of human SK-OV-3 cells at 10 uM incubated for 48 hrs by sulforhodamine B assay relative to control; in short: as §2
RXF 393 = assay: Growth inhibition of human RXF 393 cells at 10 uM incubated for 48 hrs by sulforhodamine B assay relative to control; in short: as §2
TK-10 = assay: Growth inhibition of human TK-10 cells at 10 uM incubated for 48 hrs by sulforhodamine B assay relative to control; in short: as §3
UO-31 = assay: Growth inhibition of human UO-31 cells at 10 uM incubated for 48 hrs by sulforhodamine B assay relative to control; in short: as §3
PC-3 = assay: Growth inhibition of human PC-3 cells at 10 uM incubated for 48 hrs by sulforhodamine B assay relative to control; in short: as §2
MCF7 = assay: Growth inhibition of human MCF7 cells at 10 uM incubated for 48 hrs by sulforhodamine B assay relative to control; in short: as §1
MDA-MB-468 = assay: Growth inhibition of human MDA-MB-468 cells at 10 uM incubated for 48 hrs by sulforhodamine B assay relative to control; in short: as §1

Measured: inhibition of growth at 10 µM

COc1cc2nc(-c3ccc(Cl)cc3)cc(OCCCN3CCOCC3)c2cc1OC
62%: HL-60(TB) | K562 | MOLT-4 | SR | EKVX | HOP-62 | NCI-H23 | NCI-H322M | NCI-H460 | NCI-H522 | COLO 205 | KM12 | SW-620 | SF-268 | SF-539 | SNB-19 | SNB-75 | U-251 | M14 | MDA-MB-435 | SK-MEL-2 | UACC-257 | UACC-62 | IGROV-1 | OVCAR-3 | OVCAR-4 | OVCAR-5 | OVCAR-8 | NCI/ADR-RES | SK-OV-3 | RXF 393 | TK-10 | UO-31 | PC-3 | MCF7 | MDA-MB-468

COc1cc2nc(-c3ccc(Cl)cc3)cc(OCCCN3CCC(O)CC3)c2cc1OC
62%: HL-60(TB) | K562 | MOLT-4 | SR | EKVX | HOP-62 | NCI-H23 | NCI-H322M | NCI-H460 | NCI-H522 | COLO 205 | KM12 | SW-620 | SF-268 | SF-539 | SNB-19 | SNB-75 | U-251 | M14 | MDA-MB-435 | SK-MEL-2 | UACC-257 | UACC-62 | IGROV-1 | OVCAR-3 | OVCAR-4 | OVCAR-5 | OVCAR-8 | NCI/ADR-RES | SK-OV-3 | RXF 393 | TK-10 | UO-31 | PC-3 | MCF7 | MDA-MB-468
